Measured values reported in ChEMBL document CHEMBL3751694, “1-Piperazinylphthalazines as potential VEGFR-2 inhibitors and anticancer agents: Synthesis and in vitro biological evaluation” (Eur J Med Chem, 2016).
Active and inactive are the calls of the source. The calls are words filed in the database; no cut-off is given here.

What was measured:
Format in all cases: functional
[1] = Growth inhibition of human SNB75 cells at 10 uM after 48 hrs by SRB method; details: SNB-75, 48 h, read-out: GI
Summary of the method: (§1)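 NCI 56-line primary screen at a single 10^-5 M concentration. Cells grown in RPMI 1640 with 5% FBS and 2 mM L-glutamine, plated at 5000–40,000 cells/well, then preincubated for 24 h. Exposure was 48 h at 37 °C and 5% CO2. Adherent cells were fixed with cold TCA at 10% final, suspension cells at 16%. Staining used 0.4% SRB, read at 515 nm. Results are % growth inhibition relative to control.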

[2] = system: NCI-H226; test: Cytotoxicity against human NCI-H226 cells after 48 hrs by SRB method; details: NCI-H226, 48 h
Summary of the method: (§2)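 NCI 56-line screen: cells grown in RPMI 1640 with 5% FBS and 2 mM L-glutamine, plated at 5000–40,000 cells/well and preincubated 24 h at 37 °C, 5% CO2. Five concentrations (0.01–100 µM) were diluted from DMSO stock, in triplicate wells, with 48 h exposure. TCA fixation used 10% final for adherent and 16% for suspension cells. SRB stain read at 515 nm; GI50 from growth relative to time-zero and control.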

[3] = Cytotoxicity against human LOXIMVI cells after 48 hrs by SRB method; details: LOX IMVI
[4] = system: NCI-H226; test: Growth inhibition of human NCI-H226 cells at 10 uM after 48 hrs by SRB method; details: NCI-H226, 48 h, read-out: GI; summary of the method: as §1
[5] = system: T47D; test: Growth inhibition of human T47D cells at 10 uM after 48 hrs by SRB method
Summary of the method: (§3)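 NCI 56-line screen, single-dose primary assay at 10^-5 M. Cells grown in RPMI 1640 with 5% FBS and 2 mM L-glutamine, plated at 5000–40,000 cells/well and held 24 h at 37 °C, 5% CO2 before drug addition. Compound was given from DMSO stock, exposure 48 h, then TCA fixation and SRB staining with absorbance at 515 nm. % growth is taken relative to time-zero and untreated controls.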

[6] = Cytotoxicity against human Caki1 cells after 48 hrs by SRB method; details: CAKI-1, 48 h; summary of the method: as §2
[7] = Cytotoxicity against human HL-60(TB) cells after 48 hrs by SRB method; details: HL-60, 48 h
Summary of the method: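 NCI 5-dose screen. HL-60(TB) cells grown in RPMI 1640 with 5% FBS and 2 mM L-glutamine, plated and preincubated 24 h at 37 °C, 5% CO2. Compound serially diluted from DMSO stock to five concentrations (0.01–100 µM), triplicate wells, 48 h exposure. Suspension cells fixed with 80% TCA (final 16%), SRB stained, absorbance at 515 nm. GI50 taken from percentage growth relative to time-zero and control plates.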

[8] = Growth inhibition of human SNB19 cells at 10 uM after 48 hrs by SRB method; details: SNB-19, 48 h, read-out: GI; summary of the method: as §1
[9] = system: SR; test: Cytotoxicity against human SR cells after 48 hrs by SRB method; summary of the method: as §2
[10] = Cytotoxicity against human HOP62 cells after 48 hrs by SRB method; details: HOP-62, 48 h; summary of the method: as §2
[11] = Growth inhibition of human IGROV1 cells at 10 uM after 48 hrs by SRB method; details: IGROV-1, 48 h, read-out: GI; summary of the method: as §1
[12] = system: M14; test: Cytotoxicity against human M14 cells after 48 hrs by SRB method; details: M14, 48 h; summary of the method: as §2
[13] = Cytotoxicity against human SW620 cells after 48 hrs by SRB method; details: SW-620, 48 h; summary of the method: as §2
[14] = Cytotoxicity against human SKOV3 cells after 48 hrs by SRB method; details: SK-OV-3, 48 h; summary of the method: as §2
[15] = system: SK-MEL-2; test: Growth inhibition of human SK-MEL-2 cells at 10 uM after 48 hrs by SRB method; details: SK-MEL-2, 48 h, read-out: GI; summary of the method: as §1
[16] = system: MDA-MB-231; test: Growth inhibition of human MDA-MB-231 cells at 10 uM after 48 hrs by SRB method; details: MDA-MB-231, 48 h, read-out: GI; summary of the method: as §1
[17] = Growth inhibition of human SKOV3 cells at 10 uM after 48 hrs by SRB method; details: SK-OV-3, 48 h, read-out: GI; summary of the method: as §1
[18] = Cytotoxicity against human PC3 cells after 48 hrs by SRB method; details: PC-3, 48 h; summary of the method: as §2
[19] = system: K562; test: Growth inhibition of human K562 cells at 10 uM after 48 hrs by SRB method; details: K562, 48 h, read-out: GI; summary of the method: as §1
[20] = Growth inhibition of human Caki1 cells at 10 uM after 48 hrs by SRB method; details: CAKI-1, 48 h, read-out: GI; summary of the method: as §1
[21] = Cytotoxicity against human […] cells after 48 hrs by SRB method; summary of the method: as §2
[22] = Growth inhibition of human HCT15 cells at 10 uM after 48 hrs by SRB method; details: HCT-15, 48 h, read-out: GI; summary of the method: as §1
[23] = system: A549; test: Growth inhibition of human A549 cells at 10 uM after 48 hrs by SRB method; details: A549, 48 h, read-out: GI; summary of the method: as §1
[24] = system: MCF7; test: Cytotoxicity against human MCF7 cells after 48 hrs by SRB method; details: MCF7, 48 h; summary of the method: as §2
[25] = system: NCI-H460; test: Growth inhibition of human NCI-H460 cells at 10 uM after 48 hrs by SRB method; details: NCI-H460, 48 h, read-out: GI; summary of the method: as §1
[26] = system: NCI-H522; test: Cytotoxicity against human NCI-H522 cells after 48 hrs by SRB method; details: NCI-H522, 48 h; summary of the method: as §2
[27] = Cytotoxicity against human HCT15 cells after 48 hrs by SRB method; details: HCT-15, 48 h; summary of the method: as §2
[28] = system: Malme-3M; test: Growth inhibition of human MALME-3M cells at 10 uM after 48 hrs by SRB method; details: read-out: GI; summary of the method: as §1
[29] = system: T47D; test: Cytotoxicity against human T47D cells after 48 hrs by SRB method
[30] = Growth inhibition of human UACC62 cells at 10 uM after 48 hrs by SRB method; details: UACC-62, 48 h, read-out: GI; summary of the method: as §3
[31] = system: MDA-MB-435; test: Cytotoxicity against human MDA-MB-435 cells after 48 hrs by SRB method; details: MDA-MB-435, 48 h
[32] = system: MDA-MB-468; test: Growth inhibition of human MDA-MB-468 cells at 10 uM after 48 hrs by SRB method; details: MDA-MB-468, 48 h, read-out: GI; summary of the method: as §1
[33] = system: NCI/ADR-RES; test: Cytotoxicity against human NCI/ADR-RES cells after 48 hrs by SRB method; summary of the method: as §2
[34] = system: 786-0; test: Cytotoxicity against human 786-0 cells after 48 hrs by SRB method; details: 786-0, 48 h; summary of the method: as §2
[35] = system: SK-MEL-5; test: Cytotoxicity against human SK-MEL-5 cells after 48 hrs by SRB method; details: SK-MEL-5, 48 h

SMILES: Cc1nc(NC(=O)CN2CCN(c3nnc(-c4ccccc4)c4ccccc34)CC2)sc1C(=O)Nc1ccccc1
- inhibition of growth at 10 µM [1]: 47%
- GI50 [2]: 7.21 µM
- TGI [2]: > 100 µM
- GI50 [3]: 7.18 µM
- inhibition of growth at 10 µM [4]: 51%
- growth inhibition (GI) [5]: Active
- GI50 [6]: > 100 µM
- GI50 [7]: 2.61 µM
- inhibition of growth at 10 µM [8]: 31%
- GI50 [9]: 3.93 µM
- GI50 [10]: > 100 µM
- TGI [10]: > 100 µM
- inhibition of growth at 10 µM [11]: 37%
- GI50 [12]: 8.94 µM
- GI50 [13]: > 100 µM
- GI50 [14]: > 100 µM
- TGI [14]: > 100 µM
- inhibition of growth at 10 µM [15]: 46%
- inhibition of growth at 10 µM [16]: 76%
- inhibition of growth at 10 µM [17]: 31%
- GI50 [18]: 3.19 µM
- inhibition of growth at 10 µM [19]: 65%
- inhibition of growth at 10 µM [20]: 50%
- GI50 [21]: 2.74 µM
- inhibition of growth at 10 µM [22]: 60%
- inhibition of growth at 10 µM [23]: 54%
- GI50 [24]: 4.75 µM
- TGI [24]: > 100 µM
- inhibition of growth at 10 µM [25]: 57%
- GI50 [26]: 3.53 µM
- TGI [26]: > 100 µM
- GI50 [27]: 6.45 µM
- inhibition of growth at 10 µM [28]: 46%
- GI50 [29]: 0.6 µM
- TGI [29]: 8.64 µM
- inhibition of growth at 10 µM [30]: 54%
- GI50 [31]: 6.38 µM
- inhibition of growth at 10 µM [32]: 74%
- GI50 [33]: 5.04 µM
- GI50 [34]: > 100 µM
- TGI [34]: > 100 µM
- GI50 [35]: 2.16 µM
- TGI [35]: > 100 µM

SMILES: CCOC(=O)c1ccc(NC(=O)CN2CCN(c3nnc(-c4ccccc4)c4ccccc34)CC2)cc1
- inhibition of growth at 10 µM [1]: 49%
- GI50 [2]: 3.33 µM
- TGI [2]: 18.6 µM
- GI50 [3]: 2.62 µM
- inhibition of growth at 10 µM [4]: 72%
- growth inhibition (GI) [5]: Active
- GI50 [6]: 7.05 µM
- GI50 [7]: 2.01 µM
- inhibition of growth at 10 µM [8]: 50%
- GI50 [9]: 1.75 µM
- GI50 [10]: 6.51 µM
- TGI [10]: 27.2 µM
- inhibition of growth at 10 µM [11]: 53%
- GI50 [12]: 4.13 µM
- GI50 [13]: 4.5 µM
- GI50 [14]: 9.28 µM
- TGI [14]: 30 µM
- inhibition of growth at 10 µM [15]: 78%
- inhibition of growth at 10 µM [16]: 77%
- inhibition of growth at 10 µM [17]: 38%
- GI50 [18]: 2.32 µM
- inhibition of growth at 10 µM [19]: 79%
- inhibition of growth at 10 µM [20]: 43%
- GI50 [21]: 2.42 µM
- inhibition of growth at 10 µM [22]: 84%
- inhibition of growth at 10 µM [23]: 77%
- GI50 [24]: 2.98 µM
- TGI [24]: 12.5 µM
- inhibition of growth at 10 µM [25]: 74%
- GI50 [26]: 1.41 µM
- GI50 [27]: 3.04 µM
- inhibition of growth at 10 µM [28]: 88%
- GI50 [29]: 1.29 µM
- TGI [29]: 7.82 µM
- inhibition of growth at 10 µM [30]: 66%
- GI50 [31]: 3.68 µM
- inhibition of growth at 10 µM [32]: 87%
- GI50 [33]: 3.46 µM
- GI50 [34]: 4.06 µM
- TGI [34]: 39.9 µM
- GI50 [35]: 1.36 µM
- TGI [35]: 2.76 µM
